Results on one compound are retold here after ChEMBL document CHEMBL2176911 (J Med Chem, 2012).

SMILES strings stand for the structures. pIC50, pKd: −log10 of the molar value. Activity calls are given as the source filed them. No cut-off for these calls is given here.

The target of assay [1] is Dual specificity protein kinase CLK3 (Mus musculus, UniProt O35492). The experiment in a line: Inhibition of mouse recombinant GST-tagged CLK3 expressed in Escherichia coli using GRSRSRSRSRSR as substrate and [gamma33P]ATP after 30 mins by scintillation counting. Summed up: (§1)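 Panel of purified kinases (recombinant from several species plus native enzymes), each assayed radiometrically over a range of inhibitor concentrations; IC50 in μM calculated from the dose-response curves.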
Chain of Dual specificity protein kinase CLK3 (O35492 whole entry): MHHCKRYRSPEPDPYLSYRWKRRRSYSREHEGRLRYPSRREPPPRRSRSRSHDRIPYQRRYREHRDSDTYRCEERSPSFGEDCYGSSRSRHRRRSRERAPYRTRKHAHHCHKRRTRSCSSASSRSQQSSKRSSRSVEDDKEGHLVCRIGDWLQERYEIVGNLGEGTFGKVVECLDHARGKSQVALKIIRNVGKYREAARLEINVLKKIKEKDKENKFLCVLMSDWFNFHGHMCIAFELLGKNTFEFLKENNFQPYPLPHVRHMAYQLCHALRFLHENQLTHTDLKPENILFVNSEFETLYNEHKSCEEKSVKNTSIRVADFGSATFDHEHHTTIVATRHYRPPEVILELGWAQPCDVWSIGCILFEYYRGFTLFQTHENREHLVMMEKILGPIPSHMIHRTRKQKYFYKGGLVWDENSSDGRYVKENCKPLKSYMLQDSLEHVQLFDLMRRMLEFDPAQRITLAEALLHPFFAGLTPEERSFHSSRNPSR

Assay [2] is described as follows: Inhibition of starfish CDK1/cyclin B using histone H1 as substrate and [gamma33P]ATP after 30 mins by scintillation counting. Also on record: species or system Asteroidea. Summed up: as §1
Assay [3] concerns HT-22. Briefly: Neuroprotective activity against glutamate-induced toxicity in mouse HT22 cells at 10 to 20 uM up to 48 hrs by MTS assay. It counts as functional, cell-based. A general note: Tetrazolium assays rely on reduction of a dye to a coloured formazan, in cell work by metabolically active cells.
The target of assay [4] is Dual specificity tyrosine-phosphorylation-regulated kinase 1A (Mus musculus) (UniProt Q61214). Briefly: Inhibition of DYRK1A isolated from mouse HT22 cells. The class given is cell-free. Conditions: HT-22.
In assay [5] the test system is HT-22. The experiment in a line: Downregulation of DYRK1A expression in mouse HT22 cells after 4 hrs by Western blot analysis. The class given is functional, cell-based. (In western blotting, separated proteins are transferred to a membrane and probed.)
For assay [6], the target named is Protein VAC14 homolog (Mus musculus) (UniProt Q80WQ2). Briefly: Binding affinity to VAC14 in mouse brain homogenate by Western blot analysis. The class given is tissue-based. Summed up: (§2)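 Bead pull-down from HT22 cell or mouse brain extracts, with ethanolamine beads lacking ligand as control. Specificity was tested by adding excess free inhibitor to the extracts before binding.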
Chain of Protein VAC14 homolog (Mus musculus) (Q80WQ2 whole entry): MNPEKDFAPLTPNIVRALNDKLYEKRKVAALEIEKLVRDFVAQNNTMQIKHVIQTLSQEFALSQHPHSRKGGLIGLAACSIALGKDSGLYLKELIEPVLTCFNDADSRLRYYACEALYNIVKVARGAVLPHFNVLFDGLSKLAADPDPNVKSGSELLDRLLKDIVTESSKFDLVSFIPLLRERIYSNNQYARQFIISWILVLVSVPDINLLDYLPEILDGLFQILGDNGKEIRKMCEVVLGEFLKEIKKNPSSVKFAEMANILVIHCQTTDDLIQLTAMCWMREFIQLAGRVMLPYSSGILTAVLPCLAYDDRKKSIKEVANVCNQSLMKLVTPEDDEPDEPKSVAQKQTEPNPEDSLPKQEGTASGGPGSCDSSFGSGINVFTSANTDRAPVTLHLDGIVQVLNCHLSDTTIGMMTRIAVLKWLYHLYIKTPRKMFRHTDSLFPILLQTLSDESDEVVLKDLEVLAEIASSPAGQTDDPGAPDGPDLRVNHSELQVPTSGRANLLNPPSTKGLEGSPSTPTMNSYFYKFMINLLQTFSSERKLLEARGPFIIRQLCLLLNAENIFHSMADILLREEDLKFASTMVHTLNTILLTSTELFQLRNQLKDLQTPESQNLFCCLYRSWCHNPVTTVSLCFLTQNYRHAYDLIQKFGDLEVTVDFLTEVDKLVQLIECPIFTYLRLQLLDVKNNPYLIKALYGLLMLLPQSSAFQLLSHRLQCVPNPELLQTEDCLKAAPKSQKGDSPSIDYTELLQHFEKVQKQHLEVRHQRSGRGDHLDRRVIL

For assay [7], the target named is Casein kinase II subunit alpha (Mus musculus) (UniProt Q60737). Briefly: Binding affinity to CK2 alpha subunit in mouse brain homogenate by Western blot analysis. The class given is tissue-based. The gist of the method:
as §2

The next assay is filed under the species Mus musculus. The experiment in a line: Binding affinity to GSK3beta2 in mouse brain homogenate by Western blot analysis. The class given is tissue-based. Summed up:
as §2

In assay [8] the target is Glycogen synthase kinase-3 alpha (Mus musculus) (UniProt Q2NL51). Briefly: Binding affinity to GSK3alpha in mouse brain homogenate by Western blot analysis. The class given is tissue-based. The gist of the method: as §2
Chain of Glycogen synthase kinase-3 alpha (Mus musculus) (Q2NL51 whole entry): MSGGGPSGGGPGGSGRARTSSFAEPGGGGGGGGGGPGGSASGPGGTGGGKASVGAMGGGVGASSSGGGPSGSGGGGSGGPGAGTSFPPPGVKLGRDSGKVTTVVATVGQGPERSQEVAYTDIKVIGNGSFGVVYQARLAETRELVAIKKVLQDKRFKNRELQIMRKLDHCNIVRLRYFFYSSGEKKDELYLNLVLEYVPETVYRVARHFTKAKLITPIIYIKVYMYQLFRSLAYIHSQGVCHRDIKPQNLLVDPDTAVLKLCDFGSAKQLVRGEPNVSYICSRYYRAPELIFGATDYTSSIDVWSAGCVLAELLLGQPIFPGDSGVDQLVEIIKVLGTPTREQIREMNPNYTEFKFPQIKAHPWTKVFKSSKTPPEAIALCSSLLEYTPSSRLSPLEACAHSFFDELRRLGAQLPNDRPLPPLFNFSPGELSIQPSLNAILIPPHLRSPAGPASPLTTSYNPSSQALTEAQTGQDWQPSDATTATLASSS
Assay [9] concerns the target Dual specificity tyrosine-phosphorylation-regulated kinase 1A (Mus musculus) (UniProt Q61214). The experiment in a line: Binding affinity to DYRK1A in mouse brain homogenate by Western blot analysis. The class given is tissue-based. Summed up:
as §2

Assay [10] addresses Casein kinase II subunit beta (Mus musculus) (UniProt P67871). The experiment in a line: Binding affinity to CK2 beta subunit in mouse HT22 cell lysate by Western blot analysis. The following applies: HT-22. It counts as cell-free. The gist of the method: as §2
Assay [11] has as its target Casein kinase II subunit alpha' (Mus musculus) (UniProt O54833). Briefly: Binding affinity to CK2 alpha' subunit in mouse HT22 cell lysate by Western blot analysis. It counts as cell-free. The following applies: HT-22. Summed up:
as §2

For assay [12], the target named is Glycogen synthase kinase-3 alpha (Mus musculus, UniProt Q2NL51). The experiment in a line: Binding affinity to GSK3A in mouse brain homogenate after 3 hrs by competition affinity chromatographic analysis. It counts as tissue-based. The gist of the method: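 Mouse brain lysate applied to a KinAffinity matrix of mixed immobilized broad-spectrum kinase inhibitors at highest loading density, with increasing concentrations of free inhibitor added. […] Separate titrations of the immobilized ligands gave BC50 values.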
Chain of Glycogen synthase kinase-3 alpha (Q2NL51 whole entry): as above

Assay [13] is described as follows: Binding affinity to casein kinase 2.
Assay [14] concerns the target Dual specificity protein kinase CLK4 (Homo sapiens, UniProt Q9HAZ1). The experiment in a line: Binding affinity to CLK4.
Assay [15] is described as follows: Inhibition of CK2 at 1 uM after 30 mins.
Assay [16] has as its target Homeodomain-interacting protein kinase 2 (Homo sapiens) (UniProt Q9H2X6). The experiment in a line: Inhibition of human recombinant GST-tagged HIPK2 expressed in Escherichia coli at 1 uM after 30 mins.
Assay [17] has as its target Glycogen synthase kinase-3 beta (Homo sapiens, UniProt P49841). Briefly: Inhibition of human recombinant GSK3beta expressed in insect cells using YRRAAVPPSPSLSRHSSPHQ-phosphoS-EDEEE as substrate and [gamma33P]ATP after 30 mins by scintillation counting.
Assay [18] addresses T1, Dual specificity tyrosine-phosphorylation-regulated kinase 4 (Homo sapiens, UniProt Q9NR20).
T1 sequence (Q9NR20 whole entry): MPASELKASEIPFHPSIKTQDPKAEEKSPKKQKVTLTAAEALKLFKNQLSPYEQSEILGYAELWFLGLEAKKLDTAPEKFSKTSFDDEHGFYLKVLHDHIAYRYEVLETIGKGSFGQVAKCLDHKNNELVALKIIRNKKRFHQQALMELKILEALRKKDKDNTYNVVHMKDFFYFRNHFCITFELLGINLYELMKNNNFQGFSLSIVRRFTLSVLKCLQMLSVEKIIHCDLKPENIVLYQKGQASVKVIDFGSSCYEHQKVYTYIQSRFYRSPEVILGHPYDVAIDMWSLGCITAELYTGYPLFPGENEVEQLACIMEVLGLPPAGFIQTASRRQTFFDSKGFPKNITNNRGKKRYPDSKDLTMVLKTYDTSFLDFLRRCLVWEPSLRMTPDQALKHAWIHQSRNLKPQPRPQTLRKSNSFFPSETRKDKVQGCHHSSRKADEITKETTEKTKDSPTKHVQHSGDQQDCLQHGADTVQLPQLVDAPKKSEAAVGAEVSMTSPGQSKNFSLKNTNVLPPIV
The experiment in a line: Inhibition of human recombinant GST-tagged DYRK4 expressed in Escherichia coli using GRSRSRSRSRSR as substrate and [gamma33P]ATP after 30 mins by scintillation counting.

Chain of Homeodomain-interacting protein kinase 2 (Homo sapiens) (Q9H2X6 whole entry, looked up): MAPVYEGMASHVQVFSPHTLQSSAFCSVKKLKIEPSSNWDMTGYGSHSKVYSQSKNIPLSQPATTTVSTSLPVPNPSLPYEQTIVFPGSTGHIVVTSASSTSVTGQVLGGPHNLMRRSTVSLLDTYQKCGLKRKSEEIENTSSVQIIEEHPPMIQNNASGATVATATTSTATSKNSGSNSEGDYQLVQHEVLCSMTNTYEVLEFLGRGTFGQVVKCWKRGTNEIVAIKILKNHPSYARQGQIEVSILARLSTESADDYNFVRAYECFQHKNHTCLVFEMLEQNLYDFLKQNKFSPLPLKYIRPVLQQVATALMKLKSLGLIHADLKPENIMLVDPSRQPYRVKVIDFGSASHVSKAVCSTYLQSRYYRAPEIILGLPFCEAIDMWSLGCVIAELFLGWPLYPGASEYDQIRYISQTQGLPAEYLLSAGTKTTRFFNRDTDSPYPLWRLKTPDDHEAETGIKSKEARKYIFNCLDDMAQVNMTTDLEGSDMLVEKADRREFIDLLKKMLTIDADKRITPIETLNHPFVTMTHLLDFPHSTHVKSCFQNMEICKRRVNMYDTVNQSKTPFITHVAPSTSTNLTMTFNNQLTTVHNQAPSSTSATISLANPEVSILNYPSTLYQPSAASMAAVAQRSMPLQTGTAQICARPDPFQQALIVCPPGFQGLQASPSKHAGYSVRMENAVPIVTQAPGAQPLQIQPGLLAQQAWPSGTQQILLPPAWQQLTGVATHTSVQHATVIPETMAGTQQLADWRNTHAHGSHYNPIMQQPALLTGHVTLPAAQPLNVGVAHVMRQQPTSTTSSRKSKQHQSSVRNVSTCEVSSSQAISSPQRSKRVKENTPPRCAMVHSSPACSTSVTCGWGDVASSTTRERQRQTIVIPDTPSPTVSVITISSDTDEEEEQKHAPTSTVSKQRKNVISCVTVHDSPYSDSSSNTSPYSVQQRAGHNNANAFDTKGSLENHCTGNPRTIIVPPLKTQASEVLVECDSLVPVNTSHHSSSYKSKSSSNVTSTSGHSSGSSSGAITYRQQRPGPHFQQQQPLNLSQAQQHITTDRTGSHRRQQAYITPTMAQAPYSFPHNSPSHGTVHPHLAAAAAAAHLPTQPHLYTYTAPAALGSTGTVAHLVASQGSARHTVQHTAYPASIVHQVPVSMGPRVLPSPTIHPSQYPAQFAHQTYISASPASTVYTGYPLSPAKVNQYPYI
Chain of Casein kinase II subunit beta (Mus musculus) (P67871 whole entry): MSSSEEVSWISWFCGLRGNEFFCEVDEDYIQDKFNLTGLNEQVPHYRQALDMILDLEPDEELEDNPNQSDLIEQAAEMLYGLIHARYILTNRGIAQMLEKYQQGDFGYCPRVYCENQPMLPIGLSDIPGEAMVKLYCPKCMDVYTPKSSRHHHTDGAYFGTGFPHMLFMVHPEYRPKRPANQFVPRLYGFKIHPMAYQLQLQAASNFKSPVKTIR
Chain of Casein kinase II subunit alpha (Mus musculus) (Q60737 whole entry): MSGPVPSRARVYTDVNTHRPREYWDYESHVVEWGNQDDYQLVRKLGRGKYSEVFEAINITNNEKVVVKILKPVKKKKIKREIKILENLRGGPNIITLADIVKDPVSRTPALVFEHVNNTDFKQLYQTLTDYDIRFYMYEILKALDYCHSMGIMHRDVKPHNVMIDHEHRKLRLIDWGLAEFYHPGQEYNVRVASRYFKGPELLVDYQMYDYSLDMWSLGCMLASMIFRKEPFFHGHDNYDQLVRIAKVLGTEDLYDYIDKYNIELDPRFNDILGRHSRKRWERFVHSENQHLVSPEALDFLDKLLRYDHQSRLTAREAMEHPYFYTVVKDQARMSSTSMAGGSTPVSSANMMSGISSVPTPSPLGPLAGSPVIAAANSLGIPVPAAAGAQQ
Chain of Casein kinase II subunit alpha' (Mus musculus) (O54833 whole entry): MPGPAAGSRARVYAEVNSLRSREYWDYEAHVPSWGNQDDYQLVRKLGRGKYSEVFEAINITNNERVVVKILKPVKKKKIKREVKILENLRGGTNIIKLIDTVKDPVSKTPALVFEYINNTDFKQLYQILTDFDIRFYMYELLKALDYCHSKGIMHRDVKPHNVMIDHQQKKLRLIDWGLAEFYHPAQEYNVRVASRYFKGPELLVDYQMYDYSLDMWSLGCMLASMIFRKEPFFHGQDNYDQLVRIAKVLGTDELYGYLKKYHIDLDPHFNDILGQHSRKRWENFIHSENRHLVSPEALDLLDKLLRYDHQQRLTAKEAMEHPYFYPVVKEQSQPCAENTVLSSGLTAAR
Chain of Glycogen synthase kinase-3 beta (P49841 whole entry): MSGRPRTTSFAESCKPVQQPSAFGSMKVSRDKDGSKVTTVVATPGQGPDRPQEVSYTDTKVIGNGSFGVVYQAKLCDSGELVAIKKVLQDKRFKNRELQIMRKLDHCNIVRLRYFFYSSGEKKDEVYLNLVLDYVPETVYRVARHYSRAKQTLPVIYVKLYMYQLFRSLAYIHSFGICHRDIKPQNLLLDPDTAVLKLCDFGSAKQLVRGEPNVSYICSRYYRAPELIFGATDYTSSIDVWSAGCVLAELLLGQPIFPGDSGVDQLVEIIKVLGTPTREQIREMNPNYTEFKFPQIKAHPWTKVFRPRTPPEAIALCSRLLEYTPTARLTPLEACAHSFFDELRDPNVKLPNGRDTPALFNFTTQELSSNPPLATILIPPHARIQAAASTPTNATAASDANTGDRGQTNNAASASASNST
Chain of Dual specificity protein kinase CLK4 (Q9HAZ1 whole entry): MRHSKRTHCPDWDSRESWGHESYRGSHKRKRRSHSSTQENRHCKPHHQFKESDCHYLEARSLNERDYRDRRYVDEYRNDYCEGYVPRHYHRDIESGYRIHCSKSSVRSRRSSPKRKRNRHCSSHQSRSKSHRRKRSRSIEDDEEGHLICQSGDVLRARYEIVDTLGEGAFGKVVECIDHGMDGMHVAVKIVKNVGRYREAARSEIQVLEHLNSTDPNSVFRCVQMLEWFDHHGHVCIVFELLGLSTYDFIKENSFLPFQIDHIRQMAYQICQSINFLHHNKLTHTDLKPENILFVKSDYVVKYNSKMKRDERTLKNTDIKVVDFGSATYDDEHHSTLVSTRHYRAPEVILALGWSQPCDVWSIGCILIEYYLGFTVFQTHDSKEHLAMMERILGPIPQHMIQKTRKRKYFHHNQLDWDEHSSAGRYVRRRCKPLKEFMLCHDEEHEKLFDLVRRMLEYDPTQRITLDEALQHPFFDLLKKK

Turning to `O=C1NC(Nc2ccccc2)=N/C1=C\c1ccc2c(c1)OCO2`, the pIC50 in assay [1] is less than 5.00; in assay [2], less than 4.52; in [17], 6.42; in assay [18], 6.28. Further, the outcome (with HT-22 [3]; in assay [6]; in assay [7]; in the assay listed under Mus musculus; in assay [8]; in assay [9]) was Active. Also, the result in [10], in assay [11] and in [13] was Active. For the same compound, the inhibition result in assay [4] is “Dose-dependent effect”. Moreover, the outcome with HT-22 [5] was inactive. Further, the “Kd(free)” value in [12] stood at 3274 nM. The same compound had a pKd in assay [14] of 7.15. Besides, the inhibition entry in [15] and in [16] was “Active” in each case.

Broadly, the pIC50 is the negative decadic logarithm of the IC50, by convention in mol/L. As a reminder, the pKd is −log10 of the Kd, conventionally taken in molar units. Lower therefore signals a high Kd.
